Reference: ChEMBL document CHEMBL3259693, “Multitarget drug discovery for tuberculosis and other infectious diseases” (J Med Chem, 2014)
In brackets after ≈: the same amount, converted by molar mass. Activity calls are given as the source filed them. The rule behind the calls is not given here.

Experiments:
[1] = test system: Mycobacterium tuberculosis; assay: Antimicrobial activity against Mycobacterium tuberculosis H37Rv; format: functional
[2] = Inhibition of Mycobacterium smegmatis MenG using radiolabeled S-adenosylmethionine as substrate after 1 hr by liquid scintillation counting analysis; parameters: species or system Mycolicibacterium smegmatis
[3] = Inhibition of Escherichia coli undecaprenyl diphosphate synthase
[4] = Inhibition of Mycobacterium tuberculosis cis-farnesyl diphosphate synthase
[5] = Inhibition of Staphylococcus aureus undecaprenyl diphosphate synthase
[6] = target: T1, Geranylgeranyl pyrophosphate synthase (Homo sapiens, UniProt O95749); assay: Inhibition of human geranylgeranyl diphosphate synthase
T1 sequence (O95749 whole entry): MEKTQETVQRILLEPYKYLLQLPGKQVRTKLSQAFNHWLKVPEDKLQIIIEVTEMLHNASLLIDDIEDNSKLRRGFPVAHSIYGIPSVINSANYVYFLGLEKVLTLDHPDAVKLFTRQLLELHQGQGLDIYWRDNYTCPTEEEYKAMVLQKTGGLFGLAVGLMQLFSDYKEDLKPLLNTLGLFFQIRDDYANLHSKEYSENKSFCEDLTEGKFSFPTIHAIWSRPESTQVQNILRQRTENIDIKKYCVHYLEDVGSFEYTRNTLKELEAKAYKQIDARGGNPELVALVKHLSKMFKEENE

[7] = test system: Mycolicibacterium smegmatis; assay: Inhibition of respiration in Mycobacterium smegmatis after 5 mins by methylene blue reduction assay in presence of NADH; format: functional, organism-based
[8] = Inhibition of Mycobacterium smegmatis electron transport protein complex 1 using deamino-NADH as substrate by MTT assay; parameters: species or system Mycolicibacterium smegmatis
Procedure, shortened: (§1)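 M. smegmatis membrane preparation with 5 mM KCN. Dehydrogenase activity was followed as MTT reduction at 570 nm after adding substrate: NADH (Complex I plus NDH-2), deamino-NADH (Complex I only), succinate, malate or lactate. IC50 values were derived from these rates.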

[9] = Inhibition of Escherichia coli N-terminal strep-tagged MenA expressed in Escherichia coli C43 (DE3) assessed as demethylmenaquinone-3 formation after 30 mins by HPLC analysis
Bacillus subtilis = assay: Antimicrobial activity against Bacillus subtilis subsp. subtilis ATCC 6051 after 12 to 16 hrs by microbroth dilution method; format: functional, organism-based
Saccharomyces cerevisiae = assay: Antimicrobial activity against Saccharomyces cerevisiae ATCC 208352 after 48 hrs by microbroth dilution method; format: functional, organism-based; conditions: ATCC 208352, 48 h
Plasmodium falciparum = assay: Antimicrobial activity against Plasmodium falciparum 3D7 by intraerythrocytic assay; format: functional, organism-based
[10] = test system: Mycolicibacterium smegmatis; assay: Induction of collapse in deltapH in Mycobacterium smegmatis inverted membrane vesicles at 30 to 150 uM by 31P NMR spectroscopy; format: functional
Squalene synthase = target: T2, Squalene synthase (Homo sapiens, UniProt P37268); assay: Inhibition of human SQS
T2 sequence (P37268 whole entry): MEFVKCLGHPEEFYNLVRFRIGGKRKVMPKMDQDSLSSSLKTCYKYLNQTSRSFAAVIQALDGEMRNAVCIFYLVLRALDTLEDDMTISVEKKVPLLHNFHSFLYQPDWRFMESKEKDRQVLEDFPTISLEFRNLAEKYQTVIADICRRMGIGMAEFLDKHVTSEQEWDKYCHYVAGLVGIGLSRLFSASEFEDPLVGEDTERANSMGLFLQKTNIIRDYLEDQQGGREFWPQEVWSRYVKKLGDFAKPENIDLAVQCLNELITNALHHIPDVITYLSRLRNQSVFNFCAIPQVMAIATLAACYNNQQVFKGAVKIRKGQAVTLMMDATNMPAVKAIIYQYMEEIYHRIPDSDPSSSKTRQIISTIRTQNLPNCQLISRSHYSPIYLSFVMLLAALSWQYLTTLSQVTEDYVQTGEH

[11] = test system: Mycobacterium tuberculosis; assay: Antimicrobial activity against nonreplicating streptomycin-starved Mycobacterium tuberculosis 18b at 1 ug/ml incubated for 7 days measured after 28 days by resazurin microplate reduction assay; format: functional
[12] = test system: Mycobacterium tuberculosis; assay: Antimicrobial activity against Mycobacterium tuberculosis H37Rv incubated for 7 days measured after 28 days by resazurin microplate reduction assay; format: functional
Procedure, shortened: (§2)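 Resazurin microplate reduction assay (REMA) on actively growing M. tuberculosis H37Rv. Drug tested from 10 ng/mL to 10 μg/mL. Medium was supplemented with 0, 10, 100 or 1000 μM menaquinone-4 (MK-4) to test quinone rescue. Activity was read as loss of resazurin reduction to fluorescent resorufin, giving an MIC.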

Candida albicans = assay: Antimicrobial activity against Candida albicans CAI-4; format: functional, organism-based
[13] = Inhibition of Mycobacterium smegmatis electron transport protein complex 1 using NADH as substrate by MTT assay; parameters: species or system Mycolicibacterium smegmatis; procedure, shortened: as §1
[14] = Inhibition of Plasmodium vivax geranylgeranyl diphosphate synthase
[15] = Inhibition of Mycobacterium smegmatis malate dehydrogenase using malate as substrate by MTT assay; parameters: species or system Mycolicibacterium smegmatis; procedure, shortened: as §1
[16] = Therapeutic index, ratio of IC50 for human MCF7 cells to MIC for Mycobacterium tuberculosis ATCC 27294; format: cell-based; conditions: MCF7 cells versus Mycobacterium tuberculosis ATCC 27294, read-out: TI
Escherichia coli [17] = assay: Induction of collapse in deltapH in Escherichia coli inverted membrane vesicles by 31P NMR spectroscopy; format: functional, organism-based
[18] = Therapeutic index, ratio of IC50 for human MCF7 cells to IC50 for Plasmodium falciparum 3D7; format: cell-based; conditions: MCF7 cells versus Plasmodium falciparum 3D7, read-out: Ratio IC50
[19] = Inhibition of Mycobacterium smegmatis lactate dehydrogenase using lactate as substrate by MTT assay; parameters: species or system Mycolicibacterium smegmatis; procedure, shortened: as §1
[20] = test system: Mycolicibacterium smegmatis; assay: microbe, parasite or virus in culture; format: functional; conditions: ATCC 700084
[21] = Inhibition of Staphylococcus aureus farnesyl diphosphate synthase
[22] = target: T3, 4,4'-diapophytoene synthase (Staphylococcus aureus, UniProt A9JQL9); assay: Inhibition of Staphylococcus aureus CrtM
T3 sequence (A9JQL9 whole entry): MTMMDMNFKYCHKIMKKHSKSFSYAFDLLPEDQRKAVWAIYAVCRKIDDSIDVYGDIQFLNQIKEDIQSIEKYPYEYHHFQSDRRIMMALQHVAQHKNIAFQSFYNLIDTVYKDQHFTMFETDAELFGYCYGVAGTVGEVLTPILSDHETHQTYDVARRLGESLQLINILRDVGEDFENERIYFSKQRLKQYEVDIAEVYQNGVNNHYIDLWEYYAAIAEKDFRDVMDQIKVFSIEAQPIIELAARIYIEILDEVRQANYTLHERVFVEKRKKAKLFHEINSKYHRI

[23] = Inhibition of Mycobacterium smegmatis MenA; parameters: species or system Mycolicibacterium smegmatis
[24] = Inhibition of Mycobacterium tuberculosis MenA
[25] = Inhibition of Mycobacterium tuberculosis cis-decaprenyl diphosphate synthase
[26] = Inhibition of Mycobacterium smegmatis NADH dehydrogenase using […] by MTT assay; parameters: species or system Mycolicibacterium smegmatis; procedure, shortened: as §1
Escherichia coli [27] = assay: microbe, parasite or virus in culture; format: functional, organism-based; conditions: ATCC 29425, 3 h
[28] = Inhibition of Mycobacterium smegmatis succinate dehydrogenase using succinate as substrate by MTT assay; parameters: species or system Mycolicibacterium smegmatis; procedure, shortened: as §1
[29] = test system: Mycobacterium tuberculosis; assay: Antimicrobial activity against Mycobacterium tuberculosis H37Rv incubated for 7 days measured after 28 days by resazurin microplate reduction assay in presence of MK-4; format: functional; procedure, shortened: as §2
Escherichia coli [30] = assay: Ratio of IC50 for Escherichia coli ATCC 29425 in presence of 10% fetal bovine serum to IC50 for Escherichia coli ATCC 29425; format: functional
Procedure, shortened: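 E. coli broth microdilution in LB. Culture was grown to OD600 ~0.4, diluted 500-fold, and exposed to compound from 0.3 mM, 2× serially diluted to 292 nM. Plates ran 3 h at 37 °C with or without 10% FBS. Viability was read by MTT at 570 nm, and IC50 was obtained by non-linear regression.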

MCF7 = assay: Cytotoxicity against human MCF7 cells assessed as growth inhibition by MTT assay; format: cell-based
[31] = test system: Mycobacterium tuberculosis; assay: microbe, parasite or virus in culture; format: functional; conditions: ATCC 27294
[32] = test system: Mycolicibacterium smegmatis; assay: Disruption of membrane potential in Mycobacterium smegmatis by DisC3(5) probe-based fluorescence spectrophotometry; format: functional, organism-based

CC(C)=CCC/C(C)=C/CNCCNC1C2CC3CC(C2)CC1C3 (centres undefined) [SQ109] gave an MIC [1] of 0.7 µM (≈ 0.231 µg/mL), an IC50 [2] of 13 µM and an IC50 [3] of at least 50 µM. For the same molecule, the IC50 [4] was at least 50 µM, the IC50 [5] was at least 50 µM and the IC50 [6] was 4.5 µM. For the same molecule, the IC50 [7] was 58 µM, the IC50 [8] was 30 µg/mL (≈ 90.8 µM) and the IC50 [9] was 3.3 µM. The IC50 (Bacillus subtilis) was 23 µM, the IC50 (Saccharomyces cerevisiae) was 3.3 µM and the IC50 (Plasmodium falciparum) was 3 µM. The Activity [10] was “Active”, the IC50 (Squalene synthase) was 100 µM and the MIC [11] was 1 µg/mL (≈ 3.03 µM). It also gave an MIC [12] of 0.15 µg/mL (≈ 0.454 µM), an IC50 (Candida albicans) of 10 µM and an IC50 [13] of 30 µg/mL (≈ 90.8 µM). The IC50 [14] was at least 50 µM, the IC50 [15] was 10 µg/mL (≈ 30.3 µM) and the selectivity ratio [16] was 120. It also gave an IC50 (Escherichia coli [17]) of 0.8 µM, a selectivity ratio [18] of 18 and an IC50 [19] of 30 µg/mL (≈ 90.8 µM). For the same molecule, the MIC [20] was 9.4 µM (≈ 3.11 µg/mL), the IC50 [21] was at least 50 µM and the IC50 [22] was 100 µM. It also gave an IC50 [23] of 4.8 µM, an IC50 [24] of 9 µM and an IC50 [25] of at least 50 µM. It also gave an IC50 [26] of 30 µg/mL (≈ 90.8 µM), an IC50 (Escherichia coli [27]) of 8.5 µM and an IC50 [28] of 30 µg/mL (≈ 90.8 µM). For the same molecule, the MIC [29] was 1 µg/mL, the “Ratio IC50” value (Escherichia coli [30]) was 1.6 and the IC50 (MCF7) was 18 µM. The MIC [31] was 0.3 µM (≈ 0.0992 µg/mL), the EC50 [32] was 20 µg/mL (≈ 60.5 µM) and the IC50 [32] was 55 µM.
